MsrA inh: bovine MsrA inhibition | purified bovine MsrA, absorbance read-out | inhibition, % at 15.5 µM | 360,000 tested, 0.75% active | AID 651718;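 note: 0% = vehicle wells with enzyme and 100% = reference inhibitor wells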
bovine MsrA act: bovine methionine sulfoxide reductase A activation; purified bovine MsrA, absorbance read-out; activation, % at 10.6 µM; 360,000 tested, 0.3% active; AID 602163; in the data active = activation above about 7.5%;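 note: 0% = vehicle and 100% = reference activator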
ASAP1 inh: inhibitors of human ASAP1 ArfGAP activity; Q9ULH1; ASAP1-stimulated ARF1 GTP hydrolysis, GDP FP detection; inhibition, % at 16.5 µM; 360,000 tested, 0.19% active; AID 624377; in the data active = inhibition above about 25%;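 note: 0% = vehicle with enzyme and substrate and 100% = no enzyme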
HGIII-sPLA2 inh: Inhibits HGIII-sPLA2 liposome hydrolysis, primary screen; 370,000 tested, 0.56% active; QFRET BODIPY PC-A2 liposome hydrolysis, fluorescence; inhibition, % at 12.2 µM;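 active = inhibition above mean plus 3 SD of compounds lying within the high and low control bounds, cut at about 19% in these data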;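 note: 0% = median of test compound wells and 100% = no enzyme DMSO wells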
Rev-erbA mod: modulators of human Rev-erb alpha DNA binding; activity, % at 10 µM; AID 1259318; P20393; Rev-erbα–FITC-DNA binding, fluorescence polarization, 90 min; 370,000 tested, 0.79% active;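 active = activity above about 14%, limit read from the data; passing the limit was not always enough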;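 note: 0% = DMSO wells with 35 nM protein and 100% = DMSO wells with 750 nM protein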
Target sequence (P20393 whole entry, looked up): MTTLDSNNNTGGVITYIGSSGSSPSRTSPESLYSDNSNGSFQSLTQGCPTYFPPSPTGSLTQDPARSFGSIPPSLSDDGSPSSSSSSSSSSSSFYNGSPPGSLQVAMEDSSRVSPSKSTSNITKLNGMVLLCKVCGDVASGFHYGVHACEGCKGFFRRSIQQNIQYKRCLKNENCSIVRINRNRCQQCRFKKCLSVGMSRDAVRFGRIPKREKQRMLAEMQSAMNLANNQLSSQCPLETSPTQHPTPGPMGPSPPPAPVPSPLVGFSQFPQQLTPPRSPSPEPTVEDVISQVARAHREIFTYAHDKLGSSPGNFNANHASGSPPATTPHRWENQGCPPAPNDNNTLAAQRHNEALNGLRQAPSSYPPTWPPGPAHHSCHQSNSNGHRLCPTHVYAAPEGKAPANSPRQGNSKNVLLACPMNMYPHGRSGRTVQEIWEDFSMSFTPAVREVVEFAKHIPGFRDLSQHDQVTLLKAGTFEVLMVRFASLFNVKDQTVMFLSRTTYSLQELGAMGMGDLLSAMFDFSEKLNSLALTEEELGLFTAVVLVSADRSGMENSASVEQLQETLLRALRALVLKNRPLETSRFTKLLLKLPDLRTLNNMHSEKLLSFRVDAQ
ARFGAP1 inh: inhibitors of rat ARFGAP1. inhibition, % at 16.5 µM. AID 651572. 360,000 tested, 0.26% active. Arfgap1-stimulated ARF1 GTP hydrolysis, GDP FP detection. Q62848;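 active = inhibition above a per-plate limit, mean inhibition of low control wells plus 3 SD, cut at about 25% in these data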;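 note: 0% = DMSO wells with enzyme and 100% = wells lacking Arfgap1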
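Repeats: one replicate per compound; assay system: rat Arfgap1 catalytic domain, aa 1-136; times: enzyme reaction 120 min at 25 °C after 20 min preincubation; detection: FP of antibody-bound GDP Alexa 633 tracer, ex 620/em 688 nm; benchmarks: high control wells lacking Arfgap1, low control full reaction with DMSO; reagent: human ARF1(Δ1-17)-GTP substrate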
MsrA conf: bovine MsrA inhibition, confirmed; shares compounds with MsrA inh; purified bovine MsrA, absorbance read-out; inhibition, % at 15.5 µM; 2,300 tested, 41% active; AID 651822;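 note: coupled to thioredoxin reductase with NADPH and selenocystamine and DMSO as substrate; 0% = vehicle only and 100% = full effect of reference inhibitor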
Numbers without * were called inactive; · = no result given. Compounds with a hit are over-represented: about 2.7% of the library has one in this group of screens. Cut-off read from the data, not from the text of the source, unless noted: active = inhibition above about 4.5%; inactive = the rest.

SMILES | MsrA inh | bovine MsrA act | ASAP1 inh | HGIII-sPLA2 inh | Rev-erbA mod | ARFGAP1 inh | MsrA conf
COC(=O)/C(=C1/Oc2ccc(C)cc2S1)C(F)(F)F | 9.6* | -14 | 2 | 4 | -4 | 8 | 11*
CCOc1ccc(N2CC(C(=O)NCCN3C(=O)S/C(=C/c4cccnc4)C3=O)CC2=O)cc1 (centres undefined) | 5.0* | -4 | 17 | 6 | -7 | 5 | 2
O=C(O)c1ccc(N2C(=O)/C(=C\c3ccccc3)N=C2c2ccccc2)cc1 | 1 | -5 | 4 | -5 | -10 | -9 | ·
O=C(Cc1ccccc1)c1ccc(O)cc1O | 2 | -2 | 9 | -25 | 8 | 18 | ·
CC(C)/C=N/Nc1nc2c(c(=O)n(C)c(=O)n2C)n1C | 0 | -3 | 5 | -6 | -1 | 4 | ·
Cc1ccsc1/C=N/Nc1nc2ccccc2[nH]1 | 4.8* | -6 | -17 | 9 | 2 | 10 | 3
C=CCN1[C@@H](Cc2ccccc2)COc2cccc(F)c2S1(=O)=O | · | · | · | 3 | -4 | · | ·
COc1cc(C2c3cc4c(cc3OC(Nc3ccc(C(=O)O)cc3)C2C)OCO4)cc(OC)c1OC (centres undefined) | 1 | -2 | 7 | 8 | 0 | -4 | ·
CN(C)S(=O)(=O)c1ccc2nc(NC(=O)c3cccs3)sc2c1 | 6.2* | -3 | -2 | -4 | -5 | -1 | 5.4*
Cc1cc(C)n(C(=O)c2cc3sccc3[nH]2)n1 | 4.7* | -2 | 1 | -2 | 3 | -7 | 4
Cc1ccc(Nc2ccc(C(F)(F)F)cc2[N+](=O)[O-])cc1 | 10.0* | -3 | 4 | 1 | 1 | -16 | 17*
CCN(CC)C(=O)c1ccc2nc(-c3ccccc3)c(-c3ccccc3)nc2c1 | 1 | -3 | 2 | -10 | -1 | -5 | ·
CC(C)[C@H](N)C(=O)N[C@H](C(=O)N1CCC2CCN(S(=O)(=O)c3ccccc3)CC21)C(C)C (some centres undefined) | · | · | · | 3 | 3 | · | ·
CCN(CC)C(=O)c1ccc2nc3ccccc3nc2c1 | 5.6* | -4 | 3 | 2 | -4 | -4 | 2
N#C/C(=C\c1ccc(O)c([N+](=O)[O-])c1)C(=O)NCc1ccccc1 | 5.5* | -4 | 7 | 0 | 15 | 7 | 2
CCC(=O)N1CCN(c2ccc(-n3c(=O)ccc4cnc5ccc(-c6cnc7ccccc7c6)cc5c43)cc2C(F)(F)F)CC1 | 1 | · | 7 | 5 | 1 | 1 | ·
CCCCCCCCN1C(=O)[C@@H](CC(=O)NCc2ccc(OC)c(OC)c2)C[C@@]2(C(=O)OC)C1=C[C@H](COCc1ccccc1)O[C@@H]2C | · | · | · | -16 | -1 | · | ·
COC(=O)/C(=C1/Oc2cc3c(cc2S1)OCO3)C(F)(F)F | 6.6* | 0 | -16 | 2 | 0 | -4 | 7.0*
O=C1C(Cl)=C(NCCc2ccccc2)C(=O)N1CCc1ccccc1 | -1 | -1 | 0 | 3 | -3 | 3 | ·
COc1ccc2c(c1)CCCN2C(=O)C1CCCN(S(=O)(=O)c2ccc(Cl)s2)C1 (centres undefined) | · | · | · | -8 | 5 | · | ·
CNc1nc2ccccc2n1/N=C/c1cccc(OC)c1OC | 2 | -3 | -4 | -8 | -4 | -9 | ·
C/C(=N\Nc1ccc(C(F)(F)F)cc1[N+](=O)[O-])C1CC1 | 9.2* | -3 | -2 | 0 | 9 | -5 | 8.8*
Cc1cc(=O)[nH]c(N/N=C/c2sccc2C)n1 | 4.8* | -4 | 3 | 2 | 0 | -4 | 5.3*
O=C(O)c1ccc(N=NN2CCCC2)cc1 | 5.1* | -6 | 3 | 2 | 4 | 8 | 3
COc1cc(/C=N/NC2=NS(=O)(=O)c3ccccc32)ccc1OC(C)=O | 3 | -5 | 10 | -9 | 4 | -3 | ·
SMILES | MsrA inh | bovine MsrA act | ASAP1 inh | HGIII-sPLA2 inh | Rev-erbA mod | ARFGAP1 inh | MsrA conf
CN(C)N=Nc1nc2c(c(=O)n(C)c(=O)n2C)n1C | 5.8* | -4 | -15 | 5 | -1 | 2 | 4
C[C@@H]1CCN(C2CC2)S(=O)(=O)c2c(cccc2N2CC[C@@H](N(C)C)C2)O1 | · | · | · | -4 | 3 | · | ·
CCOC(=O)CC[C@H]1CC[C@]2(CCCN(C(=O)C3CCCC3)C2)O1 | · | · | · | 10 | 6 | · | ·
CC1=N/C(=C\c2ccc3c(c2)OCO3)C(=O)N1c1ccc(C(=O)O)cc1 | 5.6* | -1 | -13 | 5 | -3 | 10 | 2
CC1=C(C(=O)c2ccccc2)C(c2ccc(O)cc2)NC(=S)N1 (centres undefined) | 5.4* | -4 | -13 | 9 | -4 | 2 | 1
O=C(Nc1nc2ccc(S(=O)(=O)N3CCOCC3)cc2s1)c1cccs1 | 5.6* | -2 | -4 | 4 | 4 | 10 | 4
Cc1ccc(OCCNc2ccc(C(F)(F)F)cc2[N+](=O)[O-])cc1 | -1 | -2 | -6 | -6 | -5 | -4 | ·
CCN(C[C@H]1[C@@H](c2ccc(C3=CCCC3)cc2)[C@H](CO)N1Cc1ccccn1)S(=O)(=O)c1ccccc1[N+](=O)[O-] | · | · | · | -7 | 4 | · | ·
Cc1cc(C)n(C(=O)c2ccc(C)o2)n1 | -1 | -9 | -4 | 2 | -2 | -1 | ·
O=C(COc1ccccc1[N+](=O)[O-])N(Cc1ccccc1)c1ccccn1 | 7.3* | -3 | -3 | 6 | -1 | -4 | 2
CCOc1cc(C(=O)NCCN2C(=O)S/C(=C\c3cccnc3)C2=O)cc(OCC)c1OCC | 0 | -2 | 6 | -2 | 1 | -2 | ·
COc1ccc(/C=N/NC2=NS(=O)(=O)c3ccccc32)cc1OC | 4.8* | -5 | -7 | 0 | -2 | -10 | 4
O=C(O)c1ccc(N=NN2CCCCCC2)cc1 | 4 | -4 | -8 | 16 | -3 | -2 | ·
COc1cccc2cc3c(=O)oc4ccccc4c3nc12 | 19* | -4 | -8 | 6 | 0 | 11 | 13*
COc1ccc2ccccc2c1C=Nn1c(-c2n[nH]c3c2CCC3)n[nH]c1=S | · | · | · | 10 | 5 | · | ·
COc1cccc(/C=N/n2c(CO)nc3ccccc32)c1OC | 10* | -1 | -4 | -2 | 1 | 1 | 13*
NS(=O)(=O)c1ccc(-c2ccc(C=O)o2)cc1 | 4.7* | -12 | -6 | -1 | 6 | -6 | 3
COc1ccc(C(=O)CSc2nnc(-c3n[nH]c4c3CCC4)n2N)cc1OC | · | · | · | -4 | -1 | · | ·
Cc1oc2c(CN3CCOCC3)c(O)ccc2c(=O)c1-c1ccc(Cl)cc1 | 5.3* | -11 | -2 | -5 | -3 | 8 | 1
C=CCNC(=O)Nc1ccc2c(c1)[C@]1(CC(=O)N(CC(C)C)C1c1ccccc1)C(=O)N2C (some centres undefined) | · | · | · | 9 | 1 | · | ·
O=C(Cc1ccc2cccnc2c1)c1ccc(O)cc1O | 5.0* | -16 | 10 | -54 | 1 | 4 | 4
Cc1cc(=O)[nH]c(N/N=C/c2cccs2)n1 | 0 | -3 | -2 | 3 | -1 | 7 | ·

From PubChem BioAssay
